In ChEMBL document CHEMBL1287651, “Synthesis and in vitro antibacterial activity of fluoroquinolone derivatives containing 3-(N'-alkoxycarbamimidoyl)-4-(alkoxyimino) pyrrolidines” (2010):
Converted amounts (≈) assume the structure as drawn.

Tests used:
Assay type in all cases: functional
Enterococcus faecium [1] = assay: Antibacterial activity against Enterococcus faecium 08-2 after 18 to 24 hrs by twofold serial dilution method
Outline: (§1)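 MIC determined by the standard twofold serial dilution method on agar media, screening against Gram-positive and Gram-negative strains. Levofloxacin and gemifloxacin were run alongside as reference drugs.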

Pseudomonas aeruginosa [2] = assay: Antibacterial activity against Pseudomonas aeruginosa 09-34 after 18 to 24 hrs by twofold serial dilution method; outline: as §1
Staphylococcus aureus [3] = assay: Antibacterial activity against methicillin-sensitive Staphylococcus aureus 08-2 after 18 to 24 hrs by twofold serial dilution method
Outline: (§2)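 Standard twofold serial agar dilution method on agar media for MIC determination. Screened against representative Gram-positive and Gram-negative strains. Levofloxacin and GMFX served as control drugs.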

Staphylococcus aureus [4] = assay: Antibacterial activity against Staphylococcus aureus ATCC […] after 18 to 24 hrs by twofold serial dilution method; outline: as §1
Enterococcus faecalis [5] = assay: Antibacterial activity against Enterococcus faecalis 08-10 after 18 to 24 hrs by twofold serial dilution method; outline: as §1
Enterococcus faecium [6] = assay: Antibacterial activity against Enterococcus faecium 08-7 after 18 to 24 hrs by twofold serial dilution method; outline: as §1
[7] = system: Staphylococcus epidermidis; assay: Antibacterial activity against methicillin-resistant Staphylococcus epidermidis 09-2 after 18 to 24 hrs by twofold serial dilution method; outline: as §2
Escherichia coli [8] = assay: Antibacterial activity against Escherichia coli ATCC 25922 after 18 to 24 hrs by twofold serial dilution method; outline: as §1
Staphylococcus aureus [9] = assay: Antibacterial activity against methicillin-resistant Staphylococcus aureus 08-1 after 18 to 24 hrs by twofold serial dilution method; outline: as §2
Pseudomonas aeruginosa [10] = assay: Antibacterial activity against Pseudomonas aeruginosa ATCC 27853 after 18 to 24 hrs by twofold serial dilution method; outline: as §1
Klebsiella pneumoniae [11] = assay: Antibacterial activity against Klebsiella pneumoniae 09-23 after 18 to 24 hrs by twofold serial dilution method; outline: as §1
Pseudomonas aeruginosa [12] = assay: Antibacterial activity against Pseudomonas aeruginosa 09-35 after 18 to 24 hrs by twofold serial dilution method; outline: as §1
[13] = system: Staphylococcus epidermidis; assay: Antibacterial activity against methicillin-sensitive Staphylococcus epidermidis 09-3 after 18 to 24 hrs by twofold serial dilution method; outline: as §2
Klebsiella pneumoniae [14] = assay: Antibacterial activity against Klebsiella pneumoniae 09-21 after 18 to 24 hrs by twofold serial dilution method; outline: as §1
Streptococcus pneumoniae [15] = assay: Antibacterial activity against Streptococcus pneumoniae 08-4 after 18 to 24 hrs by twofold serial dilution method; outline: as §1
[16] = system: Staphylococcus epidermidis; assay: Antibacterial activity against methicillin-sensitive Staphylococcus epidermidis 09-6 after 18 to 24 hrs by twofold serial dilution method; outline: as §2
Streptococcus pneumoniae [17] = assay: Antibacterial activity against Streptococcus pneumoniae 08-2 after 18 to 24 hrs by twofold serial dilution method; outline: as §1
[18] = system: Staphylococcus epidermidis; assay: Antibacterial activity against methicillin-resistant Staphylococcus epidermidis 09-4 after 18 to 24 hrs by twofold serial dilution method; outline: as §2
Escherichia coli [19] = assay: Antibacterial activity against Escherichia coli 08-21 after 18 to 24 hrs by twofold serial dilution method; outline: as §1
Enterococcus faecalis [20] = assay: Antibacterial activity against Enterococcus faecalis 08-12 after 18 to 24 hrs by twofold serial dilution method; outline: as §1
Escherichia coli [21] = assay: Antibacterial activity against Escherichia coli 08-22 after 18 to 24 hrs by twofold serial dilution method; outline: as §1
[22] = system: Staphylococcus epidermidis; assay: Antibacterial activity against methicillin-resistant Staphylococcus epidermidis 09-3 after 18 to 24 hrs by twofold serial dilution method; outline: as §2
Pseudomonas aeruginosa [23] = assay: Antibacterial activity against Pseudomonas aeruginosa 09-32 after 18 to 24 hrs by twofold serial dilution method; outline: as §1
Klebsiella pneumoniae [24] = assay: Antibacterial activity against Klebsiella pneumoniae 09-22 after 18 to 24 hrs by twofold serial dilution method; outline: as §1
Pseudomonas aeruginosa [25] = assay: Antibacterial activity against Pseudomonas aeruginosa 09-33 after 18 to 24 hrs by twofold serial dilution method; outline: as §1

SMILES | MIC (Enterococcus faecium [1]) [µg/mL] | MIC (Pseudomonas aeruginosa [2]) [µg/mL] | MIC (Staphylococcus aureus [3]) [µg/mL] | MIC (Staphylococcus aureus [4]) [µg/mL] | MIC (Enterococcus faecalis [5]) [µg/mL] | MIC (Enterococcus faecium [6]) [µg/mL] | MIC [7] [µg/mL] | MIC (Escherichia coli [8]) [µg/mL] | MIC (Staphylococcus aureus [9]) [µg/mL] | MIC (Pseudomonas aeruginosa [10]) [µg/mL] | MIC (Klebsiella pneumoniae [11]) [µg/mL] | MIC (Pseudomonas aeruginosa [12]) [µg/mL] | MIC [13] [µg/mL] | MIC (Klebsiella pneumoniae [14]) [µg/mL] | MIC (Streptococcus pneumoniae [15]) [µg/mL] | MIC [16] [µg/mL] | MIC (Streptococcus pneumoniae [17]) [µg/mL] | MIC [18] [µg/mL] | MIC (Escherichia coli [19]) [µg/mL] | MIC (Enterococcus faecalis [20]) [µg/mL] | other results
CCO/N=C1\CN(c2c(F)cc3c(=O)c(C(=O)O)cn(C4CC4)c3c2OC(F)F)CC1/C(N)=N\OC (stereo not given) | 64 (≈ 125 µM) | 64 (≈ 125 µM) | 0.25 (≈ 0.489 µM) | 0.125 (≈ 0.244 µM) | 32 (≈ 62.6 µM) | 64 (≈ 125 µM) | 64 (≈ 125 µM) | 16 (≈ 31.3 µM) | 0.25 (≈ 0.489 µM) | 8 (≈ 15.6 µM) | 32 (≈ 62.6 µM) | 64 (≈ 125 µM) | 0.125 (≈ 0.244 µM) | 32 (≈ 62.6 µM) | 64 (≈ 125 µM) | 0.25 (≈ 0.489 µM) | 64 (≈ 125 µM) | 0.25 (≈ 0.489 µM) | 64 (≈ 125 µM) | 32 (≈ 62.6 µM) | MIC (Escherichia coli [21]): 64 µg/mL (≈ 125 µM); MIC [22]: 0.25 µg/mL (≈ 0.489 µM); MIC (Pseudomonas aeruginosa [23]): 64 µg/mL (≈ 125 µM); MIC (Klebsiella pneumoniae [24]): 32 µg/mL (≈ 62.6 µM); MIC (Pseudomonas aeruginosa [25]): 64 µg/mL (≈ 125 µM)
CCO/N=C1\CN(c2c(F)cc3c(=O)c(C(=O)O)cn(C4CC4)c3c2OC(F)F)CC1/C(N)=N\OCC (stereo not given) | > 128 | > 128 | 64 (≈ 122 µM) | 1 (≈ 1.9 µM) | > 128 | > 128 | 64 (≈ 122 µM) | 128 (≈ 244 µM) | 2 (≈ 3.81 µM) | 128 (≈ 244 µM) | > 128 | > 128 | > 128 | > 128 | > 128 | > 128 | > 128 | > 128 | > 128 | 64 (≈ 122 µM) | MIC (Escherichia coli [21]): > 128 µg/mL; MIC [22]: 64 µg/mL (≈ 122 µM); MIC (Pseudomonas aeruginosa [23]): > 128 µg/mL; MIC (Klebsiella pneumoniae [24]): 64 µg/mL (≈ 122 µM); MIC (Pseudomonas aeruginosa [25]): > 128 µg/mL
CO/N=C1\CN(c2c(F)cc3c(=O)c(C(=O)O)cn4c3c2OC[C@@H]4C)CC1/C(N)=N\O (stereo not given in full) | > 128 | > 128 | 4 (≈ 9.23 µM) | 0.125 (≈ 0.288 µM) | > 128 | > 128 | 0.25 (≈ 0.577 µM) | 128 (≈ 295 µM) | 0.25 (≈ 0.577 µM) | 32 (≈ 73.8 µM) | > 128 | 128 (≈ 295 µM) | 0.25 (≈ 0.577 µM) | > 128 | 16 (≈ 36.9 µM) | 0.25 (≈ 0.577 µM) | 0.25 (≈ 0.577 µM) | 0.25 (≈ 0.577 µM) | > 128 | > 128 | MIC (Escherichia coli [21]): > 128 µg/mL; MIC [22]: 0.25 µg/mL (≈ 0.577 µM); MIC (Pseudomonas aeruginosa [23]): 64 µg/mL (≈ 148 µM); MIC (Klebsiella pneumoniae [24]): 16 µg/mL (≈ 36.9 µM); MIC (Pseudomonas aeruginosa [25]): > 128 µg/mL
CCO/N=C1\CN(c2c(F)cc3c(=O)c(C(=O)O)cn4c3c2OC[C@@H]4C)CC1/C(N)=N\O (stereo not given in full) | > 128 | > 128 | 0.25 (≈ 0.559 µM) | 0.25 (≈ 0.559 µM) | > 128 | > 128 | 0.5 (≈ 1.12 µM) | > 128 | 0.25 (≈ 0.559 µM) | 32 (≈ 71.5 µM) | > 128 | 64 (≈ 143 µM) | 0.25 (≈ 0.559 µM) | > 128 | 16 (≈ 35.8 µM) | 0.25 (≈ 0.559 µM) | > 128 | 0.5 (≈ 1.12 µM) | > 128 | > 128 | MIC (Escherichia coli [21]): > 128 µg/mL; MIC [22]: 0.25 µg/mL (≈ 0.559 µM); MIC (Pseudomonas aeruginosa [23]): 64 µg/mL (≈ 143 µM); MIC (Klebsiella pneumoniae [24]): 16 µg/mL (≈ 35.8 µM); MIC (Pseudomonas aeruginosa [25]): > 128 µg/mL
